Test results reported in ChEMBL document CHEMBL4043222, “Pyrrolizines: Design, synthesis, anticancer evaluation and investigation of the potential mechanism of action” (Bioorg Med Chem, 2017).

Columns and labels:
[1] = target: T1, Prostaglandin G/H synthase 1 (Ovis aries, UniProt P05979); experiment: Inhibition of ovine COX1 assessed as reduction in PGH2 formation by measuring PGF2alpha by colorimetric assay
T1 sequence (P05979 whole entry): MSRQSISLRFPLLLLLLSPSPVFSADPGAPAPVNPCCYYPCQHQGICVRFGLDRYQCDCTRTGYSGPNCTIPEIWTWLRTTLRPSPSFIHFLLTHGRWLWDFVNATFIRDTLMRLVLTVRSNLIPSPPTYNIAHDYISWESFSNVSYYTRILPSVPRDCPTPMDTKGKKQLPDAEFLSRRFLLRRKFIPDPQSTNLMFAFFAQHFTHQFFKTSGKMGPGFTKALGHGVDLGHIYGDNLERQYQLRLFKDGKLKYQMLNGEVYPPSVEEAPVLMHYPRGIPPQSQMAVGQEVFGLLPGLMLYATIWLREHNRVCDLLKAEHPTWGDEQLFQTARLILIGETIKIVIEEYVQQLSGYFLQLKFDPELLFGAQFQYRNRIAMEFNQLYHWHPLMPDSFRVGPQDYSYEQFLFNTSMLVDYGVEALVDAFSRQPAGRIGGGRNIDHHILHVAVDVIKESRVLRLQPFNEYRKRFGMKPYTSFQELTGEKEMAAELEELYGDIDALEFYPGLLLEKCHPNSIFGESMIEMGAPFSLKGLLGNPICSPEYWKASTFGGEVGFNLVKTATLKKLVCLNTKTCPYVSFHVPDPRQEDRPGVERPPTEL
Procedure, shortened: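 Colorimetric COX inhibitor screening kit run per the manufacturer, using ovine COX-1. IC50 calculated from three determinations.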

A549 = experiment: Growth inhibition of human A549 cells by MTT assay; type: functional, cell-based
Procedure, shortened: (§1)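 MTT viability. Cells seeded for 24 h, then exposed to compound for 48 h in DMEM/F-12 or DMEM with 5% FBS. Vehicle controls received matching DMSO. MTT added at 0.5 mg/mL for 3 h at 37 °C. Formazan dissolved in DMSO and absorbance read at 570 nm.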

MCF7 [2] = experiment: Growth inhibition of human MCF7 cells by MTT assay; type: functional, cell-based; procedure, shortened: as §1
Hep 3B2 = experiment: Growth inhibition of human Hep3B cells by MTT assay; type: functional, cell-based; procedure, shortened: as §1
[3] = target: Casein kinase I isoform alpha (Homo sapiens) (UniProt P48729); experiment: Inhibition of CK1alpha1 (unknown origin) at 10 uM using [33P]-ATP after 20 to 40 mins by scintillation counting method
[4] = target: Ephrin type-A receptor 1 (Homo sapiens) (UniProt P21709); experiment: Inhibition of EPHA1 (unknown origin) at 10 uM using [33P]-ATP after 20 to 40 mins by scintillation counting method
[5] = target: Dual specificity tyrosine-phosphorylation-regulated kinase 3 (Homo sapiens) (UniProt O43781); experiment: Inhibition of DYRK3 (unknown origin) at 10 uM using [33P]-ATP after 20 to 40 mins by scintillation counting method
[6] = target: Rhodopsin kinase GRK1 (Homo sapiens) (UniProt Q15835); experiment: Inhibition of GRK1 (unknown origin) at 10 uM using [33P]-ATP after 20 to 40 mins by scintillation counting method
[7] = target: Tyrosine-protein kinase Blk (Homo sapiens) (UniProt P51451); experiment: Inhibition of BLK (unknown origin) at 10 uM using [33P]-ATP after 20 to 40 mins by scintillation counting method
[8] = target: 3-phosphoinositide-dependent protein kinase 1 (Homo sapiens) (UniProt O15530); experiment: Inhibition of PDK1 (unknown origin) at 10 uM using [33P]-ATP after 20 to 40 mins by scintillation counting method
[9] = target: Activin receptor type-1-like (Homo sapiens) (UniProt P37023); experiment: Inhibition of ALK1 (unknown origin) at 10 uM using [33P]-ATP after 20 to 40 mins by scintillation counting method
[10] = target: Vascular endothelial growth factor receptor 1 (Homo sapiens) (UniProt P17948); experiment: Inhibition of FLT1 (unknown origin) at 10 uM using [33P]-ATP after 20 to 40 mins by scintillation counting method
[11] = target: cGMP-dependent protein kinase 1 (Homo sapiens) (UniProt Q13976); experiment: Inhibition of PRKG1 (unknown origin) at 10 uM using [33P]-ATP after 20 to 40 mins by scintillation counting method
[12] = target: Ribosomal protein S6 kinase alpha-5 (Homo sapiens) (UniProt O75582); experiment: Inhibition of MSK1 (unknown origin) at 10 uM using [33P]-ATP after 20 to 40 mins by scintillation counting method
[13] = target: Serine/threonine-protein kinase Sgk1 (Homo sapiens) (UniProt O00141); experiment: Inhibition of SGK1 (unknown origin) at 10 uM using [33P]-ATP after 20 to 40 mins by scintillation counting method
[14] = target: Mitogen-activated protein kinase kinase kinase 5 (Homo sapiens) (UniProt Q99683); experiment: Inhibition of ASK1 (unknown origin) at 10 uM using [33P]-ATP after 20 to 40 mins by scintillation counting method
[15] = target: Glycogen synthase kinase-3 alpha (Homo sapiens) (UniProt P49840); experiment: Inhibition of GSK3alpha (unknown origin) at 10 uM using [33P]-ATP after 20 to 40 mins by scintillation counting method
[16] = target: AMP-activated protein kinase (AMPK) alpha-1/beta-1/gamma-1 (Homo sapiens) (UniProt P54619+Q9Y478+Q13131); experiment: Inhibition of AMPK alpha1/beta1/gamma1 (unknown origin) at 10 uM using [33P]-ATP after 20 to 40 mins by scintillation counting method; type: protein-complex assay
PC-3 = experiment: Anticancer activity against human PC3 cells; type: functional, cell-based
MCF7 [17] = experiment: Anticancer activity against human MCF7 cells; type: functional, cell-based

Sequence of Glycogen synthase kinase-3 alpha (Homo sapiens) (P49840 2-483 limits assumed): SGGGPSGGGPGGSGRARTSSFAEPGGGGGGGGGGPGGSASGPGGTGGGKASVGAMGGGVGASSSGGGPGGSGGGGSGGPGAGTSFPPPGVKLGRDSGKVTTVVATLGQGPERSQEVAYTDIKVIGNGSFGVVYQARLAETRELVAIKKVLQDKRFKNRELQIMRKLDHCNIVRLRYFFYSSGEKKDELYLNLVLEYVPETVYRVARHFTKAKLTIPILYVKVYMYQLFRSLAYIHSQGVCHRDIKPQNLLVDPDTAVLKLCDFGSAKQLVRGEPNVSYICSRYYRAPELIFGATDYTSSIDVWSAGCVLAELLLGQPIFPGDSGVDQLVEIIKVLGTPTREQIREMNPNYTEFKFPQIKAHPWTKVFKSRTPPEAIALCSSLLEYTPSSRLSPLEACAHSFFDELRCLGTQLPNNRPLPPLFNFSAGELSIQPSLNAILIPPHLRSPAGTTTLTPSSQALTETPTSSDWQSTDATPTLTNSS
Sequence of cGMP-dependent protein kinase 1 (Homo sapiens) (Q13976 whole entry): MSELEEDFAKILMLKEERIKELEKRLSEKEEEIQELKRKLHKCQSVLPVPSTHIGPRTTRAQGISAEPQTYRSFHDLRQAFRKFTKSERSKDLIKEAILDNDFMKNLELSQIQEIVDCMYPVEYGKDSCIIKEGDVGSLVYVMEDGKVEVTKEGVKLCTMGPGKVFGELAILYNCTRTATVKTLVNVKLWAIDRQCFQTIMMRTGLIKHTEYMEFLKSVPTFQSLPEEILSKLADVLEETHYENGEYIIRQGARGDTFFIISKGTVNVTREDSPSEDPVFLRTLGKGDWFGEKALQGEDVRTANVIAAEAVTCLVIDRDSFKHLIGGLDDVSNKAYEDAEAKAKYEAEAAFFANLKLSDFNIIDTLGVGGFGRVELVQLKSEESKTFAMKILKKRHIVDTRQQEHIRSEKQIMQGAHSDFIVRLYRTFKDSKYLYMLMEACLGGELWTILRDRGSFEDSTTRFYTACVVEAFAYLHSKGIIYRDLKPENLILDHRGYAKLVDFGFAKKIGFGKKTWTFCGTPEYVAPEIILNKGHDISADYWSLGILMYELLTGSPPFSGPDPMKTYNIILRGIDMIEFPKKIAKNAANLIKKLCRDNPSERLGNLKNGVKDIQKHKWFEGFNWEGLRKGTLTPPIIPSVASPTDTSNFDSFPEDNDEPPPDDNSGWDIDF
Sequence of Activin receptor type-1-like (Homo sapiens) (P37023 whole entry): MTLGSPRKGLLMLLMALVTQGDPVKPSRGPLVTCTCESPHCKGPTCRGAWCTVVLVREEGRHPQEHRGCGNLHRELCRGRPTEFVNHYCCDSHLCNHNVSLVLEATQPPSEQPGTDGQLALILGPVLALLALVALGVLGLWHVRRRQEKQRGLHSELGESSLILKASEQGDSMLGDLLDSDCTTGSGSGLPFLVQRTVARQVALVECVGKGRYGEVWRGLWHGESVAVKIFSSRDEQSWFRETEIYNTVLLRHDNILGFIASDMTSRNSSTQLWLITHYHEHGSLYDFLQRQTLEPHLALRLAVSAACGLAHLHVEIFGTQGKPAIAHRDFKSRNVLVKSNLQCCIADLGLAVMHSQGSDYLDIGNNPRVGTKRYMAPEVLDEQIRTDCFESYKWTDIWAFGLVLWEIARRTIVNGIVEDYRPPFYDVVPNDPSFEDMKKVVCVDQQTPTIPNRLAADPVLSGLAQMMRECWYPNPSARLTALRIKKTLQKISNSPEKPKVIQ
Sequence of AMP-activated protein kinase (AMPK) alpha-1/beta-1/gamma-1 (Homo sapiens) (P54619 whole entry): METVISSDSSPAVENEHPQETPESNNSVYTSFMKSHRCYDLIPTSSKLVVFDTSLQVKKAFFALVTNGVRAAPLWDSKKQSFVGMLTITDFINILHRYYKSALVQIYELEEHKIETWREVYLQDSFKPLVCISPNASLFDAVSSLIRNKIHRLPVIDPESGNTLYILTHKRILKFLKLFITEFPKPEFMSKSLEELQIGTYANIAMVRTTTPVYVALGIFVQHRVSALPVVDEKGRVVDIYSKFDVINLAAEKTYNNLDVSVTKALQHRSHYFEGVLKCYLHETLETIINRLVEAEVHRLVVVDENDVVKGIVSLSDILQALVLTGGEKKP
Sequence of AMP-activated protein kinase (AMPK) alpha-1/beta-1/gamma-1 (Homo sapiens) (Q13131 whole entry partner): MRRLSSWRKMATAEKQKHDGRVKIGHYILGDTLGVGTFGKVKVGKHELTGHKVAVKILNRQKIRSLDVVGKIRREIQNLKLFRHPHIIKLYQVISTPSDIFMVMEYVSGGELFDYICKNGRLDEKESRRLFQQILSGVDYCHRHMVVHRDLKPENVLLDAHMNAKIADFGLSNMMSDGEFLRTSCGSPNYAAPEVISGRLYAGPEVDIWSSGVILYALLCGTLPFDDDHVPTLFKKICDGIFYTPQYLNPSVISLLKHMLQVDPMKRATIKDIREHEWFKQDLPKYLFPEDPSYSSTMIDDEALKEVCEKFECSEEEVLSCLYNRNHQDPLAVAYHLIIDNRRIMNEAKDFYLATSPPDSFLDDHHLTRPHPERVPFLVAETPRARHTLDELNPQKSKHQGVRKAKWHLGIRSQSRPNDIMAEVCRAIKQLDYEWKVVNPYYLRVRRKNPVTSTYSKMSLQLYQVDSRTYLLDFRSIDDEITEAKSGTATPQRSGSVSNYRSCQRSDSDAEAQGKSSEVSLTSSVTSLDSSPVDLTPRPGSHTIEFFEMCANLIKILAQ
Sequence of AMP-activated protein kinase (AMPK) alpha-1/beta-1/gamma-1 (Homo sapiens) (Q9Y478 2-270 partner limits assumed): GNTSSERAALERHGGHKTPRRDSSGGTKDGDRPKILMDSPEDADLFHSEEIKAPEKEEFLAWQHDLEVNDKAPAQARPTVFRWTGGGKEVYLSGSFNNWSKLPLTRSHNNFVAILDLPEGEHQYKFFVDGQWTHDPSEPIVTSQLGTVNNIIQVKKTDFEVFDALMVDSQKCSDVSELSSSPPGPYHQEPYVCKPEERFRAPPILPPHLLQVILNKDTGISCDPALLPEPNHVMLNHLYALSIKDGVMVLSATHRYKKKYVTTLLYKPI
Sequence of Rhodopsin kinase GRK1 (Homo sapiens) (Q15835 whole entry): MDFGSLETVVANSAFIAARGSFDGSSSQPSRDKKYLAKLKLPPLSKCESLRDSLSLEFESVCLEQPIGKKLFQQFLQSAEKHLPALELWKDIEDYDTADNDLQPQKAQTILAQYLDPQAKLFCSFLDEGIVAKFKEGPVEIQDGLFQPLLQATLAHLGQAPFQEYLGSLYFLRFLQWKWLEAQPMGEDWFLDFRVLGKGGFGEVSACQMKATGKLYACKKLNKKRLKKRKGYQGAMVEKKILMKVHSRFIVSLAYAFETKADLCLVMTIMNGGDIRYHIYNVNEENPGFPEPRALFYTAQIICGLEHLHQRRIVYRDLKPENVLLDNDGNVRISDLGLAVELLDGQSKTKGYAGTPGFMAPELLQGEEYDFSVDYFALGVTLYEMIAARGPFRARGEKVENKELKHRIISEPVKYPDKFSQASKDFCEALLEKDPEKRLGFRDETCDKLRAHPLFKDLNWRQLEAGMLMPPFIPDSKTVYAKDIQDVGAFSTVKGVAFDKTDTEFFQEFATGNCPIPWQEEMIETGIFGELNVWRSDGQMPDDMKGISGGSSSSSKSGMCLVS
Sequence of Casein kinase I isoform alpha (Homo sapiens) (P48729 2-337 limits assumed): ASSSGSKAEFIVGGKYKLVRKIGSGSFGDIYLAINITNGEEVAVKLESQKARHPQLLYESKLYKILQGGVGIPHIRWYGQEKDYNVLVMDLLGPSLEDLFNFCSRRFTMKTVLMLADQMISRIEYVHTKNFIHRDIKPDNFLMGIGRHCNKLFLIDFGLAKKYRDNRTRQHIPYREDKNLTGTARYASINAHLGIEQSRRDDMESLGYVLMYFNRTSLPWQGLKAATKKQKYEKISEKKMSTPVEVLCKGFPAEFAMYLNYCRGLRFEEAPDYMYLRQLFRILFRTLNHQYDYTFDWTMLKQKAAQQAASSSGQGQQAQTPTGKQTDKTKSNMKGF
Sequence of Tyrosine-protein kinase Blk (Homo sapiens) (P51451 2-505 limits assumed): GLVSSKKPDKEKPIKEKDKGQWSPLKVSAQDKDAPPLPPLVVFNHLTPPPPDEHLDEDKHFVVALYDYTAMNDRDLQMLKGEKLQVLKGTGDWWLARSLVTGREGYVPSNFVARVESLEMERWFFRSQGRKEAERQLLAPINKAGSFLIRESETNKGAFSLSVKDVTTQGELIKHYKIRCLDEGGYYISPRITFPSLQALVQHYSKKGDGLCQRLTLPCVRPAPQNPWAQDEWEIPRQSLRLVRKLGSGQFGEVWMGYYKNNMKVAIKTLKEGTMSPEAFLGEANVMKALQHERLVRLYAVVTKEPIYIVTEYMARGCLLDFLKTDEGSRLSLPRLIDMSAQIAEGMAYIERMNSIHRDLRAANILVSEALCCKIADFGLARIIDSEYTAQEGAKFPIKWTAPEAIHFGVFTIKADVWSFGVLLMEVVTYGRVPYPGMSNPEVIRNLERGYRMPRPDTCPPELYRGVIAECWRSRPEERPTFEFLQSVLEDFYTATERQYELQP
Sequence of 3-phosphoinositide-dependent protein kinase 1 (Homo sapiens) (O15530 whole entry): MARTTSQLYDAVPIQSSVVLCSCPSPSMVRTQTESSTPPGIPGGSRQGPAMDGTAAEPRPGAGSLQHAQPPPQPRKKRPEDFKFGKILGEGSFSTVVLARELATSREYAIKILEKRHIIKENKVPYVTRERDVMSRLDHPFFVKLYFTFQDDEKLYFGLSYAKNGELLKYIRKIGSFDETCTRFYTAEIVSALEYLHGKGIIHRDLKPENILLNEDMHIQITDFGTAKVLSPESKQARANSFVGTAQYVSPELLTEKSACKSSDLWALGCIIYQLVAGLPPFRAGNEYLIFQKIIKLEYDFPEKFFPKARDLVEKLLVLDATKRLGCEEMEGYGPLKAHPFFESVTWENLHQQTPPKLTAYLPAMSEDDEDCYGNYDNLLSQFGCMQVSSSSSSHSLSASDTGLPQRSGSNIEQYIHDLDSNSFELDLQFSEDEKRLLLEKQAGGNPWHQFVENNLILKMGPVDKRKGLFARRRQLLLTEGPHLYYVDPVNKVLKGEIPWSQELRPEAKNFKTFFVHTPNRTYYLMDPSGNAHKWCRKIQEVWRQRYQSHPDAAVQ

Row | Compound | IC50 [1] [µM] | IC50 (A549) [µM] | IC50 (MCF7 [2]) [µM] | IC50 (Hep 3B2) [µM] | further results
1 | N#Cc1c(N=Cc2ccco2)c(C(=O)Nc2ccc(Cl)cc2)n2c1CCC2 | 8.41 | 28.4 | 15.7 | 27.5 | –
2 | Cc1ccc(NC(=O)c2ccc(CN3CCN(C)CC3)cc2)cc1Nc1nccc(-c2cccnc2)n1 | – | – | – | – | inhibition [3]: 0%; inhibition [4]: -22%; inhibition [5]: 10%; inhibition [6]: -2%; inhibition [7]: 3%; inhibition [8]: -34%; inhibition [9]: -14%; inhibition [10]: 10%; inhibition [11]: -4%; inhibition [12]: -49%; inhibition [13]: -3%; inhibition [14]: -5%; inhibition [15]: 1%; inhibition [16]: -18%
3 | N#Cc1c(/N=C/c2ccc([N+](=O)[O-])cc2)c(C(=O)Nc2cc(Cl)cc(Cl)c2)n2c1CCC2 | – | 16.2 | 7.9 | 14 | IC50 (PC-3): 8.54 µM; IC50 (MCF7 [17]): 7.9 µM

The remaining compounds from weak to strong by IC50 (A549), led by results:

Row | IC50 [1] [µM] | IC50 (A549) [µM] | IC50 (MCF7 [2]) [µM] | Compound | IC50 (Hep 3B2) [µM] | further results
4 | 9.54 | 20.5 | 18.3 | Cc1ccc(NC(=O)c2c(N=Cc3cccnc3)c(C#N)c3n2CCC3)cc1 | 34.8 | –
5 | 11.3 | 17.5 | 11.7 | N#Cc1c(N=Cc2cccnc2)c(C(=O)Nc2ccccc2)n2c1CCC2 | 25.8 | –
6 | 4.96 | 12.5 | 6.97 | N#Cc1c(N=Cc2cccs2)c(C(=O)Nc2ccccc2)n2c1CCC2 | 18.6 | –
7 | 10.4 | 11.4 | 5.35 | Cc1ccc(NC(=O)c2c(N=Cc3cccs3)c(C#N)c3n2CCC3)cc1 | 13.8 | –
